Experimental data collected from several papers.
Target: Ephrin type-B receptor 4 (EPHB4, Homo sapiens, UniProt P54760)
Residues used in one study (P54760 16-987): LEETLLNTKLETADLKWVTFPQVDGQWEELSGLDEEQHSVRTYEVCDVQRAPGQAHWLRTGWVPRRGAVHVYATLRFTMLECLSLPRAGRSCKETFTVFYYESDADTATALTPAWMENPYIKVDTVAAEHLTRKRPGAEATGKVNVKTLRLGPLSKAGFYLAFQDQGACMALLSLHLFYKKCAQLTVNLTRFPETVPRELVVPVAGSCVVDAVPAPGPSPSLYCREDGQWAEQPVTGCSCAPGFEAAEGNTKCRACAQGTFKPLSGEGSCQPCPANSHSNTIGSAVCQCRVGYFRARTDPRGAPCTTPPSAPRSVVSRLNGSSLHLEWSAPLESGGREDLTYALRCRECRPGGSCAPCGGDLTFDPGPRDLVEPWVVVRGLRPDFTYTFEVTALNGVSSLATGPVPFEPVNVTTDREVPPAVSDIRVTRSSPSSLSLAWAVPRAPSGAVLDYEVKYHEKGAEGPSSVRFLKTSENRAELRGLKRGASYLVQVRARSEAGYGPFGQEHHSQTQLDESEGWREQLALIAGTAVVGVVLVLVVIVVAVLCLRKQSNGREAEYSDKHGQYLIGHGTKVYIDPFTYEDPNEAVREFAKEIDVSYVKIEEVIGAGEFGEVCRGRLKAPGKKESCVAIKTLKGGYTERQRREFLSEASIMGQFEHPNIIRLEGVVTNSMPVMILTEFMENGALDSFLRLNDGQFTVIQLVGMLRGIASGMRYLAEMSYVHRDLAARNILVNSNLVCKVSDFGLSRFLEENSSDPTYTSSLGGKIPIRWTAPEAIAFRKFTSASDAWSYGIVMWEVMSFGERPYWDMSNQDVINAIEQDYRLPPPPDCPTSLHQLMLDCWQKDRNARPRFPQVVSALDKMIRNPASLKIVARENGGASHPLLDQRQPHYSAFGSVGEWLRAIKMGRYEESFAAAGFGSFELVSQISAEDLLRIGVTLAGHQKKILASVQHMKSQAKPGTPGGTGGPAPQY

| SMILES | test | setting | endpoint | result |
| --- | --- | --- | --- | --- |
| Cn1cc(-c2cccc(N3CCc4c(sc5c4CC(C)(C)C5)C3=O)c2CO)cc(Nc2ccncn2)c1=O | enzyme activity, inhibitor | 1 µM | inhibition | 0% |
| C#Cc1n[nH]c2c(-c3cn([C@@H](C)c4ccccn4)c(=O)[nH]c3=O)cc(F)cc12 | enzyme activity, inhibitor | 0.1 µM | inhibition | 5.5% |
| Cc1nn(C)cc1-c1nc2c(N3CCN(Cc4ccc(Cl)cc4)CC3)c(Cl)cnc2[nH]1 | binding, competition with immobilised ligand | 1 µM | remaining binding | 100% |
| Cn1cncc1[C@](O)(COc1ccc(C#N)cc1-c1ccc(OC(F)(F)F)cc1)c1ccc(C#N)cc1 | cell-free assay, competition with immobilised ligand | 1 µM | remaining binding | 98% |
| COc1cc(Nc2ncc(F)c(Nc3ccc4c(n3)NC(=O)C(C)(C)O4)n2)cc(OC)c1OC | binding, competition with immobilised ligand | 10 µM | inhibition | 50% |
| C#Cc1n[nH]c2c(-c3cn([C@@H](C)c4ccccc4)c(=O)[nH]c3=O)cc(F)cc12 | enzyme activity, inhibitor | 0.1 µM | inhibition | 1.4% |
| Cn1cc(-c2cc(F)cc(N3CCn4c(cc5c4CCCC5)C3=O)c2CO)cc(Nc2ccc(N3CCN(C4COC4)CC3)cn2)c1=O | enzyme activity, inhibitor | 0.1 µM | inhibition | 8% |
| N#CC1(c2ccccn2)CCN(Cc2cc(C(=O)O)c(=O)n3ccccc23)CC1 | cell-free assay, competition with immobilised ligand | 1 µM | remaining binding | 83% |
| O=c1[nH]c2ccccc2n1C1CCN(Cc2ccc(-c3[nH]c4cc5ncnc5cc4nc3-c3ccccc3)cc2)CC1 | cell-free assay | 0.5 µM | remaining signal | 96.4% |
| COc1ncccc1-c1cnn2ccc(N3CCN(C(=O)OC(C)C)CC3)nc12 | binding, competition with immobilised ligand | 1 µM | remaining binding | 100% |
